Source: PubChem (Johns Hopkins Ion Channel Center)
The list is not random: actives were taken first. Their share in the collection is about 3.7%.
KCNK9 inh – inhibitors of human KCNK9 two-pore domain potassium channel; Q9NPC2; HEK293 KCNK9, FluxOR thallium flux fluorescence; stronger effect = lower value; B-score at 10 µM; actives 1.2% (n = 310,000); AID 488922;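 active = ratio B-score over 3 SD below the library mean, with starting fluorescence within 5 SD of its mean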;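 also: negative B-score means less thallium flux so channel inhibition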
KCNK3 inh – human KCNK3 channel inhibition, primary screen | B-score at 10 µM | actives 0.84% (n = 340,000) | CHO-KCNK3 thallium flux, FluxOR fluorescence; stronger effect = lower value | O14649;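 active = B-score under library mean minus 4 SD, starting fluorescence ratio at most library mean plus 5 SD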;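 also: more negative B-score means stronger inhibition of thallium flux through KCNK3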
hERG rescue – shields human hERG channel from block by proarrhythmic agents | CHO-hERG, FluxOR thallium flux, dofetilide IC70 present | activation (rescue from dofetilide block), less the hit threshold, % at 10 µM | actives 0.51% (n = 310,000) | AID 1511;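 active = activation above the mean of controls blocked by dofetilide plus 5 SD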;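 also: thallium influx through hERG after potassium depolarization seen as dye fluorescence rise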
Target sequence (Q12809 whole entry, looked up): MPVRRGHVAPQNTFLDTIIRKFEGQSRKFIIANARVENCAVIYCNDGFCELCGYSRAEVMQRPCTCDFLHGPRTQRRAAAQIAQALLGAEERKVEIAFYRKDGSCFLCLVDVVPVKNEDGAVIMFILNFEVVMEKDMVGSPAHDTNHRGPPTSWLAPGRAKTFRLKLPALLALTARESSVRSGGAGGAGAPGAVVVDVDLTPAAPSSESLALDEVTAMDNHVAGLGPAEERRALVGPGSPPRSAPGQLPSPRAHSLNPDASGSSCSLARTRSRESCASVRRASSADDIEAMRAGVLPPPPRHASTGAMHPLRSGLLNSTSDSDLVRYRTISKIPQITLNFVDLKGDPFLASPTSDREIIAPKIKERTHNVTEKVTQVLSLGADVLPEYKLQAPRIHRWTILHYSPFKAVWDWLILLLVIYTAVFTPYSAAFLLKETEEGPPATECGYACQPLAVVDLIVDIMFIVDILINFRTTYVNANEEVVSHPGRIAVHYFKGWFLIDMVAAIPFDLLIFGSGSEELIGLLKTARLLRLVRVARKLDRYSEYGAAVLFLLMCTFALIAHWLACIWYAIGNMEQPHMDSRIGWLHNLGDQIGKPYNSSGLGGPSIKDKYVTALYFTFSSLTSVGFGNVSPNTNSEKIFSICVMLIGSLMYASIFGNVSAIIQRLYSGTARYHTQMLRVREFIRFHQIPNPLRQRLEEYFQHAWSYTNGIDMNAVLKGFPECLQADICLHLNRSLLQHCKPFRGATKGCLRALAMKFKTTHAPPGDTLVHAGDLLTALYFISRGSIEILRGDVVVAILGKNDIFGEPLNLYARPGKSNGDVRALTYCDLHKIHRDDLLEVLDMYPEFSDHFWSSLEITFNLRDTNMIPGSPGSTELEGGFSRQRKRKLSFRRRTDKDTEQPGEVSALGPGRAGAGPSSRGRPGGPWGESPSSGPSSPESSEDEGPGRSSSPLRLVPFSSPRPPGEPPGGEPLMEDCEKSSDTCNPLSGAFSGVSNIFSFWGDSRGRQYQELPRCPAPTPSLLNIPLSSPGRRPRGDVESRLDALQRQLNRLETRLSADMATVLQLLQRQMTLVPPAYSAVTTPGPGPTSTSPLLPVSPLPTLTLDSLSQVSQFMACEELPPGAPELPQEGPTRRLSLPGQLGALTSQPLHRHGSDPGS
KCNQ1 inh – inhibitors of human KCNQ1 potassium channel. CHO-K1 KCNQ1, FluxOR thallium flux fluorescence; stronger effect = higher value. AID 2642. P51787. actives 1.3% (n = 310,000). B-score at 10 µM;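 active = compounds whose thallium flux B-score, printed positive for inhibition, exceeds three library SD while starting fluorescence stays within three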;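 also: channel opened by potassium depolarization with thallium stimulus after 20 min compound exposure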
KCNQ1 pot – human KCNQ1 channel potentiation or activation; CHO-K1 KCNQ1, thallium flux FluxOR fluorescence; stronger effect = higher value; B-score at 10 µM; P51787; actives 0.35% (n = 310,000);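 active = fluorescence ratio B-score, a plate-corrected score, at least three library SD, with initial intensity B-score within 5 SD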
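Assay system: stable KCNQ1 CHO-K1 line; medium: assay buffer, equal DMSO in all wells; timing: 90 min dye loading and 20 min compound exposure, both at room temperature; technique: kinetic FluxOR thallium fluorescence, 10-s 1-Hz baseline, 110-s post-stimulus read; read-out basis: B score of baseline-normalized fluorescence ratio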
Kir21 inh – blocks the mouse Kir2.1 inward-rectifier potassium channel; P35561; HEK293-Kir2.1, FluxOR thallium flux fluorescence; stronger effect = lower value; B-score at 10 µM; actives 0.85% (n = 310,000); AID 1672;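 active = fluorescence ratio B-score at or below minus 3 SD of library scores, with starting-brightness B-score within 2 SD, cut at about -4.2 in these data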;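 also: channel flux triggered by added potassium and thallium sulfate stimulus; B-score of peak minus minimum fluorescence over baseline after thallium stimulus; more negative B-score means stronger Kir2.1 block with less thallium influx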
KCNQ1 inh valid – human KCNQ1 channel inhibition, validation assay; shares compounds with KCNQ1 inh; KCNQ1 cell line, FluxOR thallium flux fluorescence; inhibition, % at 10 µM; actives 93% (n = 1,600);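 active = primary screen active, with duplicate mean exceeding buffer control mean plus 3 SD of buffer wells, cut at about 28% in these data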;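 also: 0% = buffer control ratio and 100% = XE991 inhibitor control ratio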
CHO KCNQ1 ctr – KCNQ1 inhibitor counter-screen hit in parental CHO cells | fluorescence ratio (Tl flux) at 10 µM | shares compounds with KCNQ1 inh | actives 21% (n = 1,600) | parental CHO-K1, FluxOR thallium flux fluorescence ratio; stronger effect = lower value; zero means no signal rise above baseline;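 active = mean of duplicate thallium-flux fluorescence ratios in parental host cells more than 5 SD below the buffer control mean, cut at about 0.38 in these data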;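 also: ratio is peak minus minimum fluorescence divided by baseline fluorescence; actives read low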
KCNQ1 APC inh – confirmation of human KCNQ1 potassium channel inhibitors by electrophysiology; shares compounds with KCNQ1 inh; KCNQ1-CHO cells, automated patch clamp current; calls only at 10 µM; actives 20% (n = 490); AID 624120;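 active = KCNQ1 current drop exceeding 3 SD of negative control wells, seen in both duplicate runs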;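 also: steady state current during a 2 s step from -80 to +40 mV; negative values mean current inhibition and positive values mean potentiation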
KCNQ2 spec – rat KCNQ2 inhibition in KCNQ1 inhibitor specificity screen; shares compounds with KCNQ1 inh; KCNQ2 cells, FluxOR thallium flux fluorescence; inhibition, % at 10 µM; actives 71% (n = 1,600);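 active = mean percent inhibition of the KCNQ2 thallium signal more than 5 SD above the buffer-only control wells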;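 also: KCNQ2 expressed in CHO cells; 0% = buffer control wells and 100% = XE-991 inhibitor control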
KCNQ1 KCNE1 spec – selectivity of KCNQ1 inhibitors: inhibition of human KCNQ1/KCNE1 channel; actives 77% (n = 1,600); KCNQ1/KCNE1 cells, FluxOR thallium flux fluorescence; shares compounds with KCNQ1 inh; inhibition, % at 10 µM;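 active = mean percent inhibition of duplicate wells above the buffer-only control mean plus 3 SD of those controls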;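 also: 0% = buffer only wells and 100% = XE-991 inhibitor control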
Starred values were filed as active, the others as inactive; i = inactive; / = not tested or not shown; + = active, no number.

SMILES	KCNK9 inh	KCNK3 inh	hERG rescue	KCNQ1 inh	KCNQ1 pot	Kir21 inh	KCNQ1 inh valid	CHO KCNQ1 ctr	KCNQ2 spec	KCNQ1 KCNE1 spec	others
CCOc1ccc(NC(=S)Nc2ccc3nsnc3c2)cc1	i	i	-2	6*	i	-0.18	82*	0.49	70%*	48%*
COc1cc(C(=O)OCC(=O)Nc2cc(S(=O)(=O)N3CCOCC3)ccc2C)ccc1OCC(C)C	i	i	-13	i	i	-0.2	/	/	/	/
CC1CCCC(NC(=O)COC(=O)[C@@H](NC(=O)c2ccccc2Cl)C(C)C)C1C (some centres undefined)	/	i	/	/	/	/	/	/	/	/
Cc1ccc(-c2nnc(N3CCC(C)CC3)c3ccccc23)cc1C	i	i	-34	12*	i	0.95	164*	0.31*	114%*	+
FC(F)(F)Sc1ccc(NC(=S)NCc2ccccc2)cc1	i	i	-10	7*	i	1.8	78*	0.51	i	i
CCC(=O)N1CCN(c2nc(CC)nc3sc4c(c23)CCCC4)CC1	i	i	2	i	i	0.12	/	/	/	/
CC(C)(C)OC(=O)N1CCC[C@H]1c1nnc(SCc2c(Cl)cccc2Cl)o1	i	i	-16	i	i	-3.2	/	/	/	/
CCC1CCC(N2CCN(c3cccc(OC)c3)CC2)CC1 (centres undefined)	i	i	-10	i	i	1.1	/	/	/	/
COc1cc(NC(=O)c2ccno2)cc(C(=O)Nc2cccc(C(F)(F)F)c2)c1	i	i	-17	9*	i	1.2	110*	0.35*	100%*	163%*
C=CCSc1nnc(-c2ccccc2N=Cc2c(C)[nH]n(-c3ccccc3)c2=O)c(=O)[nH]1	i	i	-22	i	i	1.4	/	/	/	/
O=C(COc1ccc(Nc2ccccc2)cc1)Nc1ccncc1	i	i	-21	8*	i	-1.3	94*	0.54	i	i
O=C(Nc1ccccc1)NC1CCCCCCC1	i	i	-8	i	i	-1.6	/	/	/	/
CC(C)CCOc1cccc(OCC(=O)Nc2ccncc2)c1	i	i	-14	12*	i	-0.05	106*	0.45	i	40%*	KCNQ1 APC inh=i
CCCCSc1nc(C)c(CC(=O)O)c(=O)[nH]1	i	i	-5	10*	i	1.1	62*	0.52	i	47%*
COc1ccccc1N1C(=O)c2cccc3c(N(C)CCO)ccc(c23)C1=O	i	i	-20	7*	i	-6.5	100*	0.27*	i	i
O=C(CSC1=NS(=O)(=O)c2ccccc21)Nc1ccccc1	i	i	-24	7*	i	-0.22	78*	0.4	85%*	122%*
CC(Oc1ccc(F)cc1)C(=O)Nc1cc(S(=O)(=O)N2CCCCC2)ccc1N1CCOCC1 (centres undefined)	i	i	-10	i	i	1.4	/	/	/	/
COc1ccc([C@@]23Oc4cc(OC)cc(OC)c4[C@]2(O)[C@H](O)[C@H](C(=O)N(C)C)[C@H]3c2ccccc2)cc1	/	i	/	/	/	/	/	/	/	/
Cc1ccc(S(=O)(=O)NCc2ccncc2)c(C)c1C	i	i	-20	7*	i	-2.8	56*	0.51	i	i
Cn1nc(C(C)(C)C)cc1NC(=O)Nc1ccc(Cl)cc1	i	i	-17	7*	i	1.9	83*	0.46	i	i
CCCCOCCCNc1ncnc2c1[nH]c1ccccc12	i	i	-31	9*	i	-9.6*	154*	0.36*	121%*	198%*
O=C1CSC(c2cn(-c3ccccc3)nc2-c2ccccc2)N1Cc1ccco1 (centres undefined)	i	i	-12	10*	i	-0.45	134*	0.42	108%*	189%*	KCNQ1 APC inh=i
O=C(O)C1=C[C@@H](C2CCCCC2)C[C@@H](OCc2ccc(CO)cc2)O1	i	i	-5	i	i	0.15	/	/	/	/
N#Cc1ccccc1NC(=O)C1SC(=Nc2ccccc2)C(C(=O)Nc2ccc(Cl)cc2)=C1N (centres undefined)	i	i	-21	10*	i	0.93	112*	0.43	97%*	82%*	KCNQ1 APC inh=i
Cc1ccc(CNC(=O)c2ccc(N3CCC4(CC3)CC(c3ccccc3)=NO4)c(N)c2)cc1	i	i	-10	i	i	0.45	/	/	/	/
SMILES	KCNK9 inh	KCNK3 inh	hERG rescue	KCNQ1 inh	KCNQ1 pot	Kir21 inh	KCNQ1 inh valid	CHO KCNQ1 ctr	KCNQ2 spec	KCNQ1 KCNE1 spec	others
CC(C)(C)c1ccc(S(=O)(=O)N2CCC(c3nc4ccc(Cl)cc4[nH]3)CC2)cc1	i	i	-4	10*	i	2.1	117*	0.43	101%*	108%*
c1ccc(-c2noc(CSc3nnnn3-c3ccccc3)n2)cc1	i	i	-11	6*	i	0.78	60*	0.48	62%*	74%*
Cc1onc(-c2ccccc2)c1C(=O)Nc1sc2c(c1C#N)CCC2	i	i	-12	i	i	1.6	/	/	/	/
CCCCN(c1nc2ccccc2nc1Cl)S(=O)(=O)c1ccc(C)cc1	i	i	-24	11*	i	-1.6	107*	0.36*	118%*	144%*
Oc1ccc(NC(=S)N=Nc2c(O)[nH]c3ccc(Br)cc23)cc1	i	i	-17	7*	i	0.13	108*	0.4	75%*	158%*	KCNQ1 APC inh=i
S=C(NCc1ccncc1)Nc1ccc(Cl)c(Cl)c1	i	i	-13	6*	i	0.15	33*	0.58	i	i
Cc1ccc(CNC(=O)CCCc2cn(C)c3ccccc23)cc1	i	i	-6	i	i	-1.1	/	/	/	/
CCOC(=O)c1sc(NC(=O)CCN2CC(C)OC(C)C2)c(C(=O)OCC)c1C (centres undefined)	i	/	-11	i	i	0.59	/	/	/	/
COc1ccccc1C/C(N)=N/OC(=O)COc1ccc(C)cc1	i	i	-4	i	i	1.5	/	/	/	/
